We go through 8 compounds from ChEMBL document CHEMBL1145491, “Artemisinins inhibit Trypanosoma cruzi and Trypanosoma brucei rhodesiense in vitro growth” (Antimicrob Agents Chemother, 2007).

As a reminder, the IC50 is the concentration needed to halve the response being measured. Usually IC90 stands for the concentration at which the effect reaches the 90% level. As a reminder, the inhibition is the percentage by which the read-out fell short of the control.

Data set [1] deals with Trypanosoma brucei rhodesiense. Briefly: Growth inhibition of Trypanosoma brucei rhodesiense trypomastigotes after 72 hrs by Alamar blue assay. In kind it is functional, organism-based. For orientation: The colour change of resazurin is a common sign of viable cells or microbes.
For data set [2], the system named is Leishmania donovani. Briefly: Growth inhibition of Leishmania donovani promastigotes after 72 hrs by Alamar blue assay. The class given is functional, organism-based. The method in brief:
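Parasites exposed to drug for 72 h; growth read as optical density at 600 nm against drug-free control cultures. Six drug concentrations per run, 2–5 independent runs; mean inhibition plotted against concentration, IC50 and IC90 by linear regression, reported in micromolar with standard errors of the means.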

In data set [3] the test system is Trypanosoma cruzi. Put plainly: Growth inhibition of Trypanosoma cruzi epimastigotes after 72 hrs by Alamar blue assay. In kind it is functional, organism-based.
Data set [4] concerns Leishmania donovani. Put plainly: Antiparasitic activity against Leishmania donovani in hamster assessed as reduction of liver parasite burden at 25 mg/kg, po. In kind it is functional. Also on record: scale not given: the % may be the effect or the level left.
In data set [5] the test system is Leishmania donovani. Briefly: Antiparasitic activity against Leishmania donovani in hamster assessed as reduction of spleen parasite burden at 25 mg/kg, po. In kind it is functional. Further details: scale not given: the % may be the effect or the level left.
Data set [6] concerns Leishmania donovani. Put plainly: Antiparasitic activity against Leishmania donovani in hamster assessed as reduction of liver parasite burden at 50 mg/kg, po. In kind it is functional. Also on record: scale not given: the % may be the effect or the level left.
In data set [7] the test system is Leishmania donovani. Put plainly: Antiparasitic activity against Leishmania donovani in hamster assessed as reduction of spleen parasite burden at 50 mg/kg, po. Also on record: scale not given: the % may be the effect or the level left. In kind it is functional.
Data set [8] has as its system Trypanosoma cruzi. Put plainly: Inhibition of ATPase in Trypanosoma cruzi at 1 uM in presence of calcium. Also on record: scale not given: the % may be the effect or the level left. A digest of the protocol:
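T. cruzi membranes were isolated by a protocol adapted from Leishmania. It was started with 2 mM ATP, and released inorganic phosphate was measured colorimetrically.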

Data set [9] has as its system Leishmania major. Put plainly: Antiparasitic activity against Leishmania major amastigotes in macrophage assessed as parasite killing at 3 to 30 uM. In kind it is functional.
The test system of the next data set is Leishmania infantum. Briefly: Antiparasitic activity against Leishmania infantum promastigotes assessed as parasite killing at 1.4 to 382.9 uM. In kind it is functional.
Data set [10] in a line: Growth inhibition of human U937 cells at 3 mM. The class given is cell-based, U-937.
Data set [11] deals with Leishmania major. Put plainly: Antiparasitic activity against Leishmania major promastigotes assessed as parasite killing at 750 nM. The class given is functional.

Take `C[C@@H]1[C@H](O)[C@@H](C)/C=C/C=C/C=C/C=C/C=C/C=C/C=C/[C@H](O[C@@H]2O[C@H](C)[C@@H](O)[C@H](N)[C@@H]2O)C[C@@H]2O[C@](O)(C[C@@H](O)C[C@@H](O)[C@H](O)CC[C@@H](O)C[C@@H](O)CC(=O)O[C@H]1C)C[C@H](O)[C@H]2C(=O)O` [AMPHOTERICIN B]: the IC50 was determined as 2.8 µM in data set [1], 2.8 µM with Leishmania donovani [2] and 6.5 µM with Trypanosoma cruzi [3]. The values for the IC90 (in [1]; in the data set with Trypanosoma cruzi [3]) were 11.9 µM and 19.6 µM, respectively.
Consider `C[C@H]1[C@H](N2CCS(=O)(=O)CC2)O[C@@H]2O[C@@]3(C)CC[C@H]4[C@H](C)CC[C@@H]1[C@@]24OO3` [ARTEMIFONE], for which the results for the IC50 (in [1]; with Leishmania donovani [2]; in the data set with Trypanosoma cruzi [3]) were 22.5 µM, 12.9 µM and 23.3 µM, respectively. Also, the values for the IC90 (in data set [1]; in the data set with Trypanosoma cruzi [3]) were 44.8 µM and 50.5 µM, respectively.
For `C[C@H]1[C@@H](O)O[C@@H]2O[C@@]3(C)CC[C@H]4[C@H](C)CC[C@@H]1[C@@]24OO3` [ARTENIMOL], the figures for the IC50 (in data set [1]; with Trypanosoma cruzi [3]) were 24.6 µM and 12.8 µM, respectively. Besides, the IC90 in [1] was found to be 49.6 µM; in the data set on Trypanosoma cruzi [3], 49.2 µM. Moreover, the Activity in the data set on Leishmania donovani [4], in the data set with Leishmania donovani [5], in the data set with Leishmania donovani [6] and with Leishmania donovani [7] was 75% in each case.
For the compound `C/C=C(/C)C(=O)O[C@H]1C(C)=C2[C@H]([C@@H]1OC(=O)CCCCCCC)[C@@](C)(OC(C)=O)C[C@H](OC(=O)CCC)[C@@]1(O)[C@H]2OC(=O)[C@@]1(C)O` [THAPSIGARGIN], the IC50 in data set [1] was 30.1 µM; with Leishmania donovani [2], 28.1 µM; in the data set on Trypanosoma cruzi [3], 33.9 µM. The IC90 is 71.9 µM in [1] and 78.1 µM in the data set on Trypanosoma cruzi [3]. Also, the Activity in the data set with Trypanosoma cruzi [8] was 25.8%.
For the compound `C[C@@H]1CC[C@H]2[C@@H](C)C(=O)O[C@@H]3O[C@@]4(C)CC[C@@H]1[C@]32OO4` [ARTEMISININ], the IC50 in [1] worked out at 20.4 µM; in the data set with Leishmania donovani [2], 30.8 µM; in the data set with Trypanosoma cruzi [3], 13.4 µM. Further, the figures for the IC90 (in data set [1]; with Trypanosoma cruzi [3]) were 49.1 µM and 46.5 µM, respectively. Moreover, the Activity in the data set on Leishmania major [9] was 50%; in the data set with Leishmania infantum, 50%; with Leishmania major [11], 50%; in the data set with Trypanosoma cruzi [8], 24.9%. Moreover, the inhibition at 3000 µM in [10] was under 5%.
For the compound `C[C@@H]1O[C@@H](O[C@H]2C[C@@H](O)[C@]3(CO)[C@H]4[C@H](O)C[C@]5(C)[C@@H](C6=CC(=O)OC6)CC[C@]5(O)[C@@H]4CC[C@]3(O)C2)[C@H](O)[C@H](O)[C@H]1O` [OUABAIN], the IC50 (in data set [1]; in the data set with Leishmania donovani [2]; in the data set with Trypanosoma cruzi [3]) was over 450 µM in each case. Besides, the 90% effect concentration (IC90) in data set [1] turned out to be 1180 µM; with Trypanosoma cruzi [3], 953 µM.
For `COc1ccc2[nH]c([S+]([O-])Cc3ncc(C)c(OC)c3C)nc2c1` (centres undefined) [OMEPRAZOLE], the IC50 in [1] is 177 µM; in the data set with Leishmania donovani [2] it was 340 µM; in the data set with Trypanosoma cruzi [3], 178 µM. Besides, the values for the IC90 (in [1]; with Trypanosoma cruzi [3]) were 509 µM and 526 µM, respectively.
With `N=C(N)c1ccc(OCCCCCOc2ccc(C(=N)N)cc2)cc1` [PENTAMIDINE], the IC50 in data set [1] came out at 1.2 µM; in the data set with Leishmania donovani [2] it was 1 µM; in the data set on Trypanosoma cruzi [3], 1.1 µM. Also, the IC90 worked out at 3.7 µM in data set [1] and 4.4 µM in the data set on Trypanosoma cruzi [3].
